NSD2 HMT inh: NSD2 histone methyltransferase inhibitors, primary screen, biochemical, AlphaScreen, single concentration, set 2; NSD2 peptide methylation, 120 min; 0.54% of 310,000 active; AID 743445, 2014; Histone-lysine N-methyltransferase NSD2 (Homo sapiens), O96028; inhibition, % at 12.5 µM; in the data active means inhibition above about 50%
MITF TRPM1 HTS: activators of MITF-driven TRPM1 promoter reporter, primary screen, cell-based, SK-MEL-5, luciferase, single point. SK-MEL-5 TRPM1-promoter luciferase, 24 h; % of positive control, neutral wells = 0. activation, % at 12.5 µM. 0.75% of 300,000 active;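 active means mean activation of at least 80% with every replicate also reaching 80%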;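 further: 0% = neutral control wells and 100% = parthenolide positive control wells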
CASP6 VEID inh: human caspase-6 inhibitors, primary screen, biochemical, VEID-R110 fluorescence, single point, set 2; inhibition, % at 12.5 µM; P55212; 0.53% of 350,000 active; purified caspase-6, Z-VEID-R110 cleavage fluorescence;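 active means mean inhibition across replicates at least about 35%, with every replicate also reaching that limit, limit read from the data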;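 further: 0% = median of neutral control wells and 100% = no fluorescence left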
XiGFP reactiv: activators of inactive X chromosome reactivation, primary screen, imaging, XiGFP fibroblasts, GFP high-content imaging, set 2. XiGFP mouse fibroblasts, % GFP-positive cells imaging, 3 d; cells co-treated with 5-aza-dC sensitizer; scaled so ellipticine positive control = 100%. activation, % at 7.58 µM. 0.055% of 360,000 active. AID 743238, 2013;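 active means mean normalized replicate activation at least 10% and every replicate at or above 10%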;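 further: 0% = median of on-plate neutral control wells and 100% = ellipticine 6 µM median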
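System: 68-5-11 XiGFP fibroblast line | Buffer or medium: DMEM containing 5-aza-dC | Compound: Single point | Times: Compounds 3 days, fix/stain 15 min at room temperature | Benchmarks: Positive control ellipticine, 6 µM final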
esBAF inh: Bmi1 luciferase reporter increase in mESCs, primary screen, esBAF inhibitor project, mouse ES cells, Bmi1 luciferase knock-in, single point; 24 h; 100% = twice the neutral-well signal; 2% of 350,000 active; reporter increase, % at 12.5 µM; in the data active means activation above about 40%;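 further: 0% = median of the plate's neutral control wells and 100% = double that signal; a rise in the Bmi1 reporter signal indicates esBAF inhibition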
Wnt bcat act: Wnt/beta-catenin pathway activators, primary screen, cell-based, plate reader, single point; Wnt/beta-catenin reporter cell assay, activator; activation, % at 9.35 µM; 1.2% of 300,000 active; in the data active means activation above about 30%, passing the limit was not always enough;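 further: 0% = neutral control wells and 100% = positive control wells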
* = called active by the depositor; ? = inconclusive; · = no result shown. Compounds with a hit are over-represented: about 3% of the library has one in this group of screens.

SMILES | NSD2 HMT inh | MITF TRPM1 HTS | CASP6 VEID inh | XiGFP reactiv | esBAF inh | Wnt bcat act
CC(=O)N(C)C[C@H]1Oc2ccc(NS(C)(=O)=O)cc2CC(=O)N(C)C[C@@H]1C | · | · | · | 0.0 | · | ·
Cc1n[nH]c(C)c1S(=O)(=O)N1CCN(S(=O)(=O)c2ccccc2C#N)CC1 | -0.4 | 4.1 | -2.1 | 0.3 | 2.3 | -2.7
Cc1cccc(NC(=O)c2onc3c2CCCC3)c1C | -2.9 | 86.5* | · | · | 51.3* | ·
O=C(Nc1ccccc1)Nc1ccc2c(c1)[C@@H]1C[C@@H](CC(=O)N3CCCCC3)O[C@@H](CO)[C@@H]1O2 | · | · | 0.1 | 0.3 | 6.5 | ·
COc1ccc2c3c(n(C)c2c1)[C@H](CO)N(S(C)(=O)=O)CC31CN(C(=O)Nc2cccc(F)c2)C1 | · | · | -2.6 | 0.3 | · | ·
COc1cccc(C#Cc2ccc([C@H]3[C@@H](CO)N4C(=O)CN(S(=O)(=O)c5ccccc5C)C[C@@H]34)cc2)c1 | · | · | 2.2 | 0.3 | · | ·
Cc1ccc2c(Cl)c(C(=O)Nc3cccnc3)sc2c1 | -0.3 | 94.6* | · | 0.2 | 54.6* | ·
Cc1cccc(N=[N+]([O-])c2cccc(C)n2)n1 | · | 69.7 | 0.6 | 0.0 | 56.5* | 13.1
COc1ccc(-c2cn(-c3cccc(C)c3)c(=O)[nH]2)cc1OC | · | · | 2.5 | 0.2 | 21.2 | -0.6
Brc1cccc(-c2nc(-c3ccncc3)no2)c1 | · | 68.7 | · | · | 57.2* | -2.9
COc1ccc(NC(=S)NC(=O)c2ccc(Br)o2)cc1 | -1.5 | 90.0* | · | 0.0 | 45.7* | 24.5
Nn1c(SCc2ccccc2F)nnc1-c1ccccn1 | · | · | -2.0 | 0.0 | · | 41.0*
CNC(=O)c1ccc(NC(=O)c2ccc3c(=O)n4c(nc3c2)CCC4)cc1 | -1.1 | -2.6 | -2.9 | 0.1 | -3.5 | -20.2
COC(=O)c1cc(-c2ccc(OC)c(OC)c2)n[nH]1 | -6.4 | -4.4 | · | · | 8.5 | -3.1
CN(C)c1ccc(NC(=O)/C=C/c2ccccc2Cl)cc1 | -1.3 | 91.6* | · | -0.1 | · | 42.2*
Cc1nc2ccc(NC(=O)c3ccco3)cc2s1 | 0.1 | 90.9* | -0.9 | 0.0 | · | ?
COc1ccc(Sc2ccccc2CN(C)C)cc1OC | 15.9 | 1.0 | · | · | -2.1 | ·
CC1(C)Cc2c(cnn2-c2ccc(F)cc2)C(NC(=O)CCN2CCCC2=O)C1 (centres undefined) | 3.4 | 26.0 | -4.5 | 0.0 | 44.5* | 17.4
Cc1cccc(NC(=O)c2ccccc2Br)n1 | · | 4.7 | 4.5 | 0.2 | 37.1 | 1.9
Nc1c(C(=O)Nc2ccc3c(c2)OCCO3)nnn1Cc1ccc(Br)cc1 | -1.0 | 111.1* | 2.4 | 0.1 | 126.2* | 36.2*
c1ccc(-c2onc3cc4c(cc23)OCCO4)cc1 | 3.0 | 106.4* | · | · | 68.4* | ·
Cc1nc(-c2ccc(NC(=O)C3CC3)cc2)cs1 | -2.6 | ? | 3.0 | 0.1 | 49.3* | 13.8
CC(C)NC(=O)N1C[C@H]2[C@@H](c3ccccc31)[C@H](CO)N2C(=O)c1ccncc1 | · | · | · | 0.0 | 1.3 | ·
Cc1ccc(CSc2nc3ccncc3n2CC(=O)Nc2cc(C)cc(C)c2)cc1 | · | 34.9 | -1.6 | 0.3 | 48.4* | -0.4
C/C(=N\OC(=O)NC(C)C)c1sc(-c2ccc(Cl)cc2)nc1C | -0.7 | 62.4 | · | · | 38.4 | -4.9
SMILES | NSD2 HMT inh | MITF TRPM1 HTS | CASP6 VEID inh | XiGFP reactiv | esBAF inh | Wnt bcat act
CC(=O)c1nn(-c2ccc(Cl)cc2)cc1C(=O)c1ccccc1 | -0.4 | · | -2.4 | 0.0 | · | 2.4
O=C(O)c1cc(N/N=C/C=C/c2ccccc2)ccc1Cl | 4.6 | ? | 13.9 | 0.1 | 90.0* | 13.6
COc1ccc(-c2noc(CSc3ccccc3)n2)cc1OC | -2.4 | ? | · | · | 52.2* | -2.8
CCc1ccc(/C=N/NC(=O)c2c[nH]c3ccccc23)s1 | -1.7 | 89.3* | · | 0.0 | 38.0 | ?
Cc1ccc(-c2nnc(Oc3cccc(C)c3)c3ccccc23)cc1 | -0.7 | 40.6 | · | 0.0 | 52.9* | 1.6
CC(C)OC(=O)N(C)C[C@@H]1OCc2cn(nn2)CCCC(=O)N([C@H](C)CO)C[C@@H]1C | · | · | 0.4 | 0.5 | 1.7 | ·

Assay outcomes (PubChem)
